≈ marks a conversion by molar mass, not a printed value. Calls of active or inactive are those of the source. The rule behind the calls is not given here.
Legend:
Mus musculus = experiment: Toxicity in ICR mouse at 250 mg/kg, iv after 21 to 22 days; assay type: organism-based; conditions: in vivo
Acinetobacter baumannii [1] = experiment: Antibacterial activity against Acinetobacter baumannii ATCC 17961 infected in ICR mouse assessed as mouse survival rate at 10 mg/kg, iv administered at 30 mins and 24.5 hrs post infection measured 7 days post infection relative to vehicle-treated control; assay type: functional; conditions: ATCC 17961, iv
Outline: (§1)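 Sepsis model in 6- to 8-week-old female ICR mice infected intraperitoneally with A. baumannii ATCC 17961. Treatment given intravenously at 30 min and again at 24.5 h after infection, at 25, 10 or 5 mg/kg. Saline vehicle group as control. Five mice per dose group and six in the vehicle group. Read-out was survival.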

Acinetobacter baumannii [2] = experiment: Antibacterial activity against Acinetobacter baumannii ATCC 17961 infected in ICR mouse assessed as mouse survival rate at 5 mg/kg, iv administered at 30 mins and 24.5 hrs post infection measured 7 days post infection relative to vehicle-treated control; assay type: functional; conditions: ATCC 17961, iv; outline: as §1
Acinetobacter baumannii [3] = experiment: Antibacterial activity against Acinetobacter baumannii ATCC BAA 1797 after 18 hrs by broth microdilution method; assay type: functional; conditions: ATCC BAA 1797, 18 h
Staphylococcus aureus [4] = experiment: Antibacterial activity against Staphylococcus aureus SG511 after 18 hrs by broth microdilution method; assay type: functional; conditions: SG511, 18 h
Acinetobacter baumannii [5] = experiment: Antibacterial activity against Acinetobacter baumannii ATCC 17961 infected in ICR mouse assessed as mouse survival rate at 25 mg/kg, iv administered at 30 mins and 24.5 hrs post infection measured 7 days post infection relative to vehicle-treated control; assay type: functional; conditions: ATCC 17961, iv; outline: as §1
Escherichia coli = experiment: Antibacterial activity against Escherichia coli DCO after 18 hrs by broth microdilution method; assay type: functional
Pseudomonas aeruginosa = experiment: Antibacterial activity against Pseudomonas aeruginosa PAO1 after 18 hrs by broth microdilution method; assay type: functional; conditions: PAO1, 18 h
Acinetobacter baumannii [6] = experiment: Antibacterial activity against Acinetobacter baumannii ARC 5081 after 18 hrs by broth microdilution method; assay type: functional; conditions: ARC 5081, 18 h
Acinetobacter baumannii [7] = experiment: Antibacterial activity against Acinetobacter baumannii ATCC BAA 1800 after 18 hrs by broth microdilution method; assay type: functional; conditions: ATCC BAA 1800, 18 h
Staphylococcus aureus [8] = experiment: Antibacterial activity against Staphylococcus aureus ATCC 11632 after 18 hrs by broth microdilution method; assay type: functional; conditions: ATCC 11632, 18 h
Acinetobacter baumannii [9] = experiment: Antibacterial activity against Acinetobacter baumannii ARC 5079 after 18 hrs by broth microdilution method; assay type: functional; conditions: ARC 5079, 18 h
Acinetobacter baumannii [10] = experiment: Antibacterial activity against Acinetobacter baumannii ATCC BAA 1793 after 18 hrs by broth microdilution method; assay type: functional; conditions: ATCC BAA 1793, 18 h
Acinetobacter baumannii [11] = experiment: Antibacterial activity against Acinetobacter baumannii ATCC 19606 after 18 hrs by broth microdilution method; assay type: functional; conditions: ATCC 19606, 18 h
Acinetobacter baumannii [12] = experiment: Antibacterial activity against Acinetobacter baumannii ATCC 17961 after 18 hrs by broth microdilution method; assay type: functional; conditions: ATCC 17961, 18 h
Acinetobacter baumannii [13] = experiment: Antibacterial activity against Acinetobacter baumannii ARC 3486 after 18 hrs by broth microdilution method; assay type: functional; conditions: ARC 3486, 18 h
Burkholderia multivorans = experiment: Antibacterial activity against Burkholderia multivorans AU0100 after 18 hrs by broth microdilution method; assay type: functional; conditions: AU0100, 18 h
Acinetobacter baumannii [14] = experiment: Antibacterial activity against Acinetobacter baumannii ARC 3484 after 18 hrs by broth microdilution method; assay type: functional; conditions: ARC 3484, 18 h
Acinetobacter baumannii [15] = experiment: Antibacterial activity against Acinetobacter baumannii ATCC BAA 1710 after 18 hrs by broth microdilution method; assay type: functional; conditions: ATCC BAA 1710, 18 h
[16] = Binding affinity to ferric ion
[17] = Binding affinity to ferric ion at 5 mg after 18 hrs by LC-MS analysis
Outline: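 Ferric complex made by adding Fe(acac)3 (1.1 mg) in MeOH (1 mL) to conjugate (5.0 mg) in MeOH (1 mL). Analysed by LC on a C18 column (2.2 μm particles) at 40 °C, with a water/acetonitrile mobile phase. UV-vis diode-array detection over 190−400 nm, plus MS.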

Acinetobacter baumannii [18] = experiment: Antibacterial activity against Acinetobacter baumannii ATCC 17961 infected in ICR mouse assessed as mouse survival rate at 50 mg/kg, iv administered at 30 mins and 24.5 hrs post infection measured 7 days post infection; assay type: functional, organism-based
Outline: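 Female ICR mice, 6 to 8 weeks old, infected intraperitoneally with A. baumannii ATCC 17961 (sepsis model). Treatments were given intravenously at 30 min and 24.5 h after infection, with saline as vehicle. Survival was scored as the fraction of mice alive per group (3 to 6 mice per group).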

Row | SMILES | MIC (Acinetobacter baumannii [3]) | MIC (Staphylococcus aureus [4]) | MIC (Escherichia coli) | MIC (Pseudomonas aeruginosa) | MIC (Acinetobacter baumannii [6]) | MIC (Acinetobacter baumannii [7]) | MIC (Staphylococcus aureus [8]) | MIC (Acinetobacter baumannii [9]) | MIC (Acinetobacter baumannii [10]) | MIC (Acinetobacter baumannii [11]) | MIC (Acinetobacter baumannii [12]) | MIC (Acinetobacter baumannii [13]) | MIC (Burkholderia multivorans) | MIC (Acinetobacter baumannii [14]) | MIC (Acinetobacter baumannii [15]) | further results
1 | CCCCCCCCCC(=O)N[C@@H](Cc1c[nH]c2ccccc12)C(=O)N[C@H](CC(N)=O)C(=O)N[C@@H](CC(=O)O)C(=O)N[C@@H]1C(=O)NCC(=O)N[C@@H](CCCNC(=O)CCCC(=O)N(O)CCCCCNC(=O)CCC(=O)N(CCCCNC(=O)c2cccc(O)c2O)CCCNC(=O)c2cccc(O)c2O)C(=O)N[C@@H](CC(=O)O)C(=O)N[C@H](C)C(=O)N[C@@H](CC(=O)O)C(=O)NCC(=O)N[C@H](CO)C(=O)N[C@@H]([C@@H](C)CC(=O)O)C(=O)N[C@@H](CC(=O)c2ccccc2N)C(=O)O[C@@H]1C [listing 1 of 2 here] | – | – | – | – | – | – | – | – | – | – | – | – | – | – | – | Activity (Mus musculus): Non-Toxic
2 | CCCCCCCCCC(=O)N[C@@H](Cc1c[nH]c2ccccc12)C(=O)N[C@H](CC(N)=O)C(=O)N[C@@H](CC(=O)O)C(=O)N[C@@H]1C(=O)NCC(=O)N[C@@H](CCCNC(=O)CCCC(=O)N(O)CCCCCNC(=O)CCC(=O)N(CCCCNC(=O)c2cccc(O)c2O)CCCNC(=O)c2cccc(O)c2O)C(=O)N[C@@H](CC(=O)O)C(=O)N[C@H](C)C(=O)N[C@@H](CC(=O)O)C(=O)NCC(=O)N[C@H](CO)C(=O)N[C@@H]([C@@H](C)CC(=O)O)C(=O)N[C@@H](CC(=O)c2ccccc2N)C(=O)O[C@@H]1C [listing 2 of 2 here] | 0.8 µM (≈ 1.87 µg/mL) | 6 µM (≈ 14 µg/mL) | > 100 µM | > 100 µM | 0.4 µM (≈ 0.934 µg/mL) | 0.8 µM (≈ 1.87 µg/mL) | 12.5 µM (≈ 29.2 µg/mL) | 0.8 µM (≈ 1.87 µg/mL) | 0.8 µM (≈ 1.87 µg/mL) | 0.8 µM (≈ 1.87 µg/mL) | 0.4 µM (≈ 0.934 µg/mL) | 0.4 µM (≈ 0.934 µg/mL) | > 100 µM | 0.4 µM (≈ 0.934 µg/mL) | 0.8 µM (≈ 1.87 µg/mL) | survival at 10 mg/kg (Acinetobacter baumannii [1]): 80%; survival at 5 mg/kg (Acinetobacter baumannii [2]): 20%; survival at 25 mg/kg (Acinetobacter baumannii [5]): 80%
3 | CCCCCCCCCC(=O)N[C@@H](Cc1c[nH]c2ccccc12)C(=O)N[C@@H](CC(N)=O)C(=O)N[C@@H](CC(=O)O)C(=O)N[C@@H]1C(=O)NCC(=O)N[C@@H](CCCNC(=O)CCCC(=O)N(CCCCCNC(=O)CCC(=O)N(CCCCNC(=O)c2cccc(OCc3ccccc3)c2OCc2ccccc2)CCCNC(=O)c2cccc(OCc3ccccc3)c2OCc2ccccc2)OCc2ccccc2)C(=O)N[C@@H](CC(=O)O)C(=O)N[C@H](C)C(=O)N[C@@H](CC(=O)O)C(=O)NCC(=O)N[C@H](CO)C(=O)N[C@@H]([C@@H](C)CC(=O)O)C(=O)N[C@@H](CC(=O)c2ccccc2N)C(=O)O[C@@H]1C | > 50 µM | – | – | – | > 50 µM | > 50 µM | – | > 50 µM | > 50 µM | > 50 µM | > 50 µM | > 50 µM | – | > 50 µM | > 50 µM | Activity [16]: inactive
4 | CCCCCCCCCC(=O)N[C@@H](Cc1c[nH]c2ccccc12)C(=O)N[C@@H](CC(N)=O)C(=O)N[C@@H](CC(=O)O)C(=O)N[C@@H]1C(=O)NCC(=O)N[C@@H](CCCNC(=O)CCCC(=O)N(O)CCCCCNC(=O)CCC(=O)N(CCCCNC(=O)c2cccc(O)c2O)CCCNC(=O)c2cccc(O)c2O)C(=O)N[C@@H](CC(=O)O)C(=O)N[C@H](C)C(=O)N[C@@H](CC(=O)O)C(=O)NCC(=O)N[C@H](CO)C(=O)N[C@@H]([C@@H](C)CC(=O)O)C(=O)N[C@@H](CC(=O)c2ccccc2N)C(=O)O[C@@H]1C | – | – | – | – | – | – | – | – | – | – | – | – | – | – | – | Activity [17]: Active
5 | NCC[C@H](O)C(=O)N[C@@H]1C[C@H](N)[C@@H](O[C@H]2O[C@H](CN)[C@@H](O)[C@H](O)[C@H]2O)[C@H](O)[C@H]1O[C@H]1O[C@H](CO)[C@@H](O)[C@H](N)[C@H]1O [AMIKACIN] | 27 µM (≈ 15.8 µg/mL) | – | – | – | > 50 µM | > 50 µM | – | > 50 µM | > 50 µM | 3.4 µM (≈ 1.99 µg/mL) | 1.7 µM (≈ 0.996 µg/mL) | > 50 µM | – | > 27 µM | > 50 µM | –
6 | O=C(O)c1cn(C2CC2)c2cc(N3CCNCC3)c(F)cc2c1=O [CIPROFLOXACIN] | > 25 µM | 0.5 µM (≈ 0.166 µg/mL) | 0.5 µM (≈ 0.166 µg/mL) | 0.5 µM (≈ 0.166 µg/mL) | > 25 µM | > 25 µM | 0.5 µM (≈ 0.166 µg/mL) | > 25 µM | > 25 µM | 0.8 µM (≈ 0.265 µg/mL) | 0.2 µM (≈ 0.0663 µg/mL) | > 25 µM | > 25 µM | > 25 µM | > 25 µM | –
7 | CCCCCCCCCC(=O)N[C@@H](Cc1c[nH]c2ccccc12)C(=O)N[C@@H](CC(N)=O)C(=O)N[C@@H](CC(=O)O)C(=O)N[C@@H]1C(=O)NCC(=O)N[C@@H](CCCN)C(=O)N[C@@H](CC(=O)O)C(=O)N[C@H](C)C(=O)N[C@@H](CC(=O)O)C(=O)NCC(=O)N[C@H](CO)C(=O)N[C@@H]([C@H](C)CC(=O)O)C(=O)N[C@@H](CC(=O)c2ccccc2N)C(=O)O[C@@H]1C [DAPTOMYCIN] | > 100 µM | 0.05 µM (≈ 0.081 µg/mL) | > 100 µM | > 100 µM | > 100 µM | > 100 µM | 0.4 µM (≈ 0.648 µg/mL) | > 100 µM | > 100 µM | – | > 100 µM | > 100 µM | > 100 µM | > 100 µM | > 100 µM | Activity (Acinetobacter baumannii [18]): inactive
